Experiments:
[1] = Clearance in dog at 1 mg/kg, iv administered as single dose; assay type: ADME, organism-based, Canis lupus familiaris; conditions: in vivo
Method in brief: (§1)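 Dogs were given single intravenous doses, or oral doses from 5 to 50 mg/kg. Plasma PK parameters were CL, AUC0-inf, t1/2, Cmax and %F.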

[2] = Oral bioavailability in Sprague-Dawley rat at 50 mg/kg administered as single dose; assay type: ADME, organism-based; conditions: in vivo
Method in brief: (§2)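 Sprague-Dawley rats each received one dose of drug, either iv across 10-50 mg/kg or orally at 10, 25 and 50 mg/kg. Plasma pharmacokinetics covered CL, AUC0-inf, t1/2, Cmax and Tmax. Oral bioavailability (%F) was obtained from the oral and iv exposures.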

[3] = AUC (0 to infinity) in dog at 50 mg/kg, po administered as single dose; assay type: ADME, organism-based, Canis lupus familiaris; design: dose 50 mg/kg, route oral, time infinity; conditions: in vivo; method in brief: as §1
[4] = Half life in dog at 10 mg/kg, iv administered as single dose; assay type: ADME, organism-based, Canis lupus familiaris; conditions: in vivo
Method in brief: (§3)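 Dogs were dosed once, by iv injection or orally, with oral doses spanning 5 to 50 mg/kg. Plasma pharmacokinetic parameters were derived: CL, AUC0-inf, t1/2, Cmax and %F.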

[5] = AUC (0 to infinity) in Sprague-Dawley rat at 25 mg/kg, po administered as single dose; assay type: ADME, organism-based; design: dose 25 mg/kg, time infinity, route oral; conditions: in vivo
Method in brief: (§4)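 Sprague-Dawley rats were given single doses, intravenous at 10–50 mg/kg or oral at 10, 25 and 50 mg/kg. Plasma PK parameters were CL, AUC0-inf, t1/2, Cmax and %F.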

[6] = Clearance in Sprague-Dawley rat at 25 mg/kg, iv administered as single dose; assay type: ADME, organism-based; conditions: in vivo; method in brief: as §4
[7] = Cmax in dog at 50 mg/kg, po administered as single dose; assay type: ADME, organism-based, Canis lupus familiaris; design: dose 50 mg/kg, route oral; conditions: in vivo; method in brief: as §1
[8] = Oral bioavailability in C57Bl6 mouse at 10 mg/kg administered as single dose; assay type: ADME, organism-based; conditions: in vivo
Method in brief: (§5)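 C57Bl/6 mice received a single oral dose of 10 or 100 mg/kg, with iv dosing run for comparison. Plasma AUC0-inf, t1/2, Cmax and oral bioavailability (%F) were determined.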

[9] = Cmax in dog at 150 mg/kg, po administered as single dose; assay type: ADME, organism-based, Canis lupus familiaris; design: dose 150 mg/kg, route oral; conditions: in vivo
[10] = AUC (0 to infinity) in dog at 15 mg/kg, po administered as single dose; assay type: ADME, organism-based, Canis lupus familiaris; design: dose 15 mg/kg, route oral, time infinity; conditions: in vivo; method in brief: as §1
[11] = AUC (0 to infinity) in dog at 10 mg/kg, iv administered as single dose; assay type: ADME, organism-based, Canis lupus familiaris; design: dose 10 mg/kg, time infinity, route intravenous; conditions: in vivo; method in brief: as §1
[12] = Half life in C57Bl6 mouse at 10 mg/kg, iv administered as single dose; assay type: ADME, organism-based; conditions: in vivo
Method in brief: (§6)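 C57Bl/6 mice were given single intravenous or oral doses (oral at 10 and 100 mg/kg). Plasma PK parameters were CL, AUC0-inf, t1/2, Cmax and %F.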

[13] = AUC (0 to infinity) in rat at 250 mg/kg administered twice daily for 28 days with 2 week recovery; assay type: ADME, organism-based; design: dose 250 mg/kg, time infinity; conditions: in vivo
[14] = Clearance in Sprague-Dawley rat at 10 mg/kg, iv administered as single dose; assay type: ADME, organism-based; conditions: in vivo; method in brief: as §4
[15] = Intrinsic clearance in human liver microsomes; assay type: ADME, Microsome; conditions: read-out: CLH
[16] = Clearance in dog at 10 mg/kg, iv administered as single dose; assay type: ADME, organism-based, Canis lupus familiaris; conditions: in vivo; method in brief: as §1
[17] = Toxicity in rat administered twice daily for 28 days with 2 week recovery; conditions: in vivo
Method in brief: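 Rats and dogs underwent 28-day repeat-dose studies with twice-daily dosing, followed by a 2-week recovery period. The NOAEL (mg/kg/dose BID) was established, and the matching systemic exposure was reported as AUC0-inf.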

[18] = Half life in Sprague-Dawley rat at 50 mg/kg, po administered as single dose; assay type: ADME, organism-based; conditions: in vivo; method in brief: as §2
[19] = AUC (0 to infinity) in C57Bl6 mouse at 100 mg/kg, po administered as single dose; assay type: ADME, organism-based; design: dose 100 mg/kg, time infinity, route oral; conditions: in vivo; method in brief: as §6
[20] = Cmax in dog at 5 mg/kg, po administered as single dose; assay type: ADME, organism-based, Canis lupus familiaris; design: dose 5 mg/kg, route oral; conditions: in vivo; method in brief: as §1
[21] = Aqueous solubility of the compound at pH 6.5; assay type: physicochemical
[22] = Clearance in dog at 3 mg/kg, iv administered as single dose; assay type: ADME, organism-based, Canis lupus familiaris; conditions: in vivo; method in brief: as §1
[23] = Half life in dog at 25 mg/kg, iv administered as single dose; assay type: ADME, organism-based, Canis lupus familiaris; conditions: in vivo; method in brief: as §3
[24] = Half life in dog at 1 mg/kg, iv administered as single dose; assay type: ADME, organism-based, Canis lupus familiaris; conditions: in vivo; method in brief: as §3
[25] = Clearance in C57Bl6 mouse at 10 mg/kg, iv administered as single dose; assay type: ADME, organism-based; conditions: in vivo; method in brief: as §6
[26] = Clearance in C57Bl6 mouse at 50 mg/kg, iv administered as single dose; assay type: ADME, organism-based; conditions: in vivo; method in brief: as §6
[27] = Permeability across apical to basolateral side in human Caco2 cells; assay type: ADME, cell-based; conditions: Caco-2, read-out: permeability
[28] = Oral bioavailability in C57Bl6 mouse at 100 mg/kg administered as single dose; assay type: ADME, organism-based; conditions: in vivo; method in brief: as §5
[29] = AUC (0 to infinity) in dog at 5 mg/kg, po administered as single dose; assay type: ADME, organism-based, Canis lupus familiaris; design: dose 5 mg/kg, time infinity, route oral; conditions: in vivo; method in brief: as §1
[30] = AUC (0 to infinity) in Sprague-Dawley rat at 50 mg/kg, po administered as single dose; assay type: ADME, organism-based; design: dose 50 mg/kg, route oral, time infinity; conditions: in vivo; method in brief: as §4
[31] = Tmax in Sprague-Dawley rat at 10 to 50 mg/kg, po administered as single dose; assay type: ADME, organism-based; conditions: in vivo; method in brief: as §2
[32] = AUC (0 to infinity) in dog at 3 mg/kg, iv administered as single dose; assay type: ADME, organism-based, Canis lupus familiaris; design: dose 3 mg/kg, time infinity, route intravenous; conditions: in vivo; method in brief: as §1
[33] = Clearance in dog at 25 mg/kg, iv administered as single dose; assay type: ADME, organism-based, Canis lupus familiaris; conditions: in vivo; method in brief: as §1
[34] = Oral bioavailability in Sprague-Dawley rat at 25 mg/kg administered as single dose; assay type: ADME, organism-based; conditions: in vivo; method in brief: as §2
[35] = Aqueous solubility of the compound at pH 1; assay type: physicochemical
[36] = Cmax in Sprague-Dawley rat at 50 mg/kg, po administered as single dose; assay type: ADME, organism-based; design: dose 50 mg/kg, route oral; conditions: in vivo; method in brief: as §4

Compound: O[C@H](C[C@H]1c2c(F)cccc2-c2cncn21)[C@H]1CC[C@H](O)CC1 [NAVOXIMOD]
- clearance [1]: 59.3 mL/min/kg
- bioavailability [2]: 44.1%
- AUC(0-inf) [3]: 8640 ng·h/mL
- half-life [4]: 4.8 h
- AUC(0-inf) [5]: 7980 ng·h/mL
- clearance [6]: 32 mL/min/kg
- Cmax [7]: 7860 ng/mL
- bioavailability [8]: 69%
- Cmax [9]: 40400 ng/mL
- AUC(0-inf) [10]: 1040 ng·h/mL
- AUC(0-inf) [11]: 3130 ng·h/mL
- half-life [12]: 3.9 h
- AUC(0-inf) [13]: 22500 ng·h/mL
- clearance [14]: 44.6 mL/min/kg
- predicted hepatic clearance [15]: 8.52 mL/min/kg
- clearance [16]: 53.7 mL/min/kg
- NOAEL at 28 days [17]: 250 mg/kg
- half-life [18]: 1.06 h
- AUC(0-inf) [19]: 60200 ng·h/mL
- Cmax [20]: 132 ng/mL
- solubility [21]: > 200 µM
- clearance [22]: 56.1 mL/min/kg
- half-life [23]: 6.9 h
- half-life [24]: 2.2 h
- clearance [25]: 27.5 mL/min/kg
- clearance [26]: 25 mL/min/kg
- Papp A→B [27]: 22.7 ×10⁻⁶ cm/s
- bioavailability [28]: 87%
- AUC(0-inf) [29]: 207 ng·h/mL
- AUC(0-inf) [30]: 15400 ng·h/mL
- Tmax [31]: 0.5 h
- AUC(0-inf) [32]: 901 ng·h/mL
- clearance [33]: 41.4 mL/min/kg
- bioavailability [34]: 60.4%
- solubility [35]: > 200 µM
- Cmax [36]: 10000 ng/mL

From ChEMBL document CHEMBL4364294 (J Med Chem, 2019)
